LMPTP inh: LMPTP (human) inhibition | P24666 | actives 0.22% (n = 360,000) | inhibition, % at 20 µM | recombinant LMPTP-A, OMFP fluorogenic substrate, fluorescence intensity;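 active means compounds that cut the enzyme signal by at least half of the control window in the single-dose screen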;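 further: plate controls were DMSO wells with enzyme plus substrate for no effect and substrate without enzyme for full effect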
Target sequence (P24666 whole entry, looked up): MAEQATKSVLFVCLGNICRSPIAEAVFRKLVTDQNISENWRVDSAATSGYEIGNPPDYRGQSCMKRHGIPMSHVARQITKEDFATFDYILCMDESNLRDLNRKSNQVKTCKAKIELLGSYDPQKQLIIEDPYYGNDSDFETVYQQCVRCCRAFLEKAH
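Material: LMPTP-A; amount: 0.625 nM enzyme; doses: single 20 µM dose; times: reaction 50 min, room temperature, dark; technique: fluorescence intensity of OMFP turnover product; benchmarks: no-enzyme and uninhibited controls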
DNMT1 inh: blocks human DNA methyltransferase DNMT1; AID 588458; P26358; actives 0.83% (n = 360,000); DNMT1 molecular beacon, Hinp1I cleavage, fluorescence; inhibition (reported as % activation of signal), % at 10 µM; in the data active means inhibition above about 50%
Scp-1 inhibitor: blocks human Scp-1 phosphatase activity; inhibition, % at 20 µM; AID 493091; Q9GZU7; actives 0.88% (n = 340,000); Recombinant Scp1, phosphopeptide, malachite green phosphate absorbance;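 active means inhibition above about 50% at 20 µM, limit read from the data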;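 further: plate controls were DMSO wells with enzyme for no effect and wells lacking enzyme for full effect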
Target sequence (Q9GZU7 76-261 limits assumed): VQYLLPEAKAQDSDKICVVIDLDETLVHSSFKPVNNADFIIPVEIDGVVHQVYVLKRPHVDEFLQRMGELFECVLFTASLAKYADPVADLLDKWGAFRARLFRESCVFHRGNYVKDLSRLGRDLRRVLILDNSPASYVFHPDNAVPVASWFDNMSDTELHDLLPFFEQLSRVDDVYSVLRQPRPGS
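Times: enzyme reaction 45 min at room temperature, colour 5 min, stabilisation 30 min. Material: SCP-1 catalytic fragment, aa 76-261. Medium: Acidic Tris acetate buffer with magnesium and detergent. Signal: colorimetric free-phosphate detection, absorbance 630 nm. Read-out basis: % inhibition of SCP-1 phosphate liberation. Reagent: Phosphorylated 17-residue peptide substrate.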
SUMO1 PPI mod: SUMO1-SIM interaction modulation; P63165; SUMO1 binding to a labelled peptide, TR-FRET, 1 h; inhibition, % at 20 µM; actives 0.33% (n = 360,000); AID 602429; in the data active means inhibition above about 37%
Target sequence (P63165 whole entry, looked up): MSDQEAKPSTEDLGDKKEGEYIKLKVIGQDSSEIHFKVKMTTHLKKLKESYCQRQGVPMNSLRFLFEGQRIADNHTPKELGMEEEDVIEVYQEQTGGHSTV
GRK2 inh: blocks RNA aptamer binding to human GRK2. P25098. bead flow cytometry, FAM-aptamer displacement from GRK2. AID 488847. actives 0.59% (n = 330,000). inhibition of aptamer binding, % at 10 µM;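 active means inhibition of aptamer binding above 40%, roughly 3 SD of noise, on plates passing a quality check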;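 further: median bead fluorescence of bound FAM aptamer so fluorescent compounds give negative values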
STEP inh: STEP (human) phosphatase inhibition. inhibition, % at 20 µM. AID 588621. recombinant STEP, OMFP fluorogenic substrate, fluorescence. P54829. actives 0.25% (n = 360,000);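 active means inhibition at 20 µM, scaled per plate between control wells, above about 37%, limit read from the data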;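 further: 0% = DMSO with enzyme and substrate and 100% = substrate only without enzyme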
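System: isolated STEP enzyme; schedule: 20 min enzyme reaction at room temperature, protected from light; medium: Bis-Tris buffer pH 6.0, 2.5 mM DTT, 0.005% Tween 20; signal: fluorescence, 480/540 nm; dosing: single compound dose of 20 µM, 1% DMSO final; also added: OMFP substrate, 25 µM final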
Scp-1 conf: Scp-1 (human) inhibition, single-dose confirmed; actives 61% (n = 2,500); shares compounds with Scp-1 inhibitor; recombinant SCP-1 catalytic domain, phosphate release, malachite green absorbance; inhibition, % at 20 µM;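 further: plate controls were DMSO with enzyme for no effect and buffer wells lacking enzyme for full effect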
MG interference: interferes with malachite green readout, flagging false Scp-1 hits; 2,500 tested, under 10 active; Colorimetric interference counterscreen, malachite green absorbance 630 nm; AID 540313; apparent inhibition (interference), % at 20 µM; shares compounds with Scp-1 inhibitor;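 further: compounds added after enzyme reaction finished so only phosphate colour detection is probed; plate controls were DMSO wells with completed Scp-1 reaction for no effect and substrate wells lacking enzyme for full effect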
Scp1 DSF: binds human Scp-1, shifting its melting temperature | shares compounds with Scp-1 inhibitor | Recombinant SCP1, Sypro Orange thermal shift Tm | thermal shift relative to vanadate control, % at 40 µM | actives 25% (n = 1,500);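 active means substances whose mean melting-temperature shift, as a percentage of the reference inhibitor's shift, reaches about 5.3%, limit read from the data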;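 further: 0% = Tm of DMSO wells and 100% = Tm with sodium orthovanadate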
DNMT1 inh conf: confirmation of human DNMT1 inhibitors. shares compounds with DNMT1 inh. DNMT1 molecular beacon HinP1I cleavage, fluorescence. inhibition, % at 10 µM. actives 8% (n = 2,300). AID 602385;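 active means average inhibition of at least 30% in the single-concentration confirmation test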
DNMT1 interf: counter-screen for DNMT1 inhibitors: spectral interference | shares compounds with DNMT1 inh | DNMT1 molecular beacon spectral interference counterscreen, fluorescence 485/520 | activation (fluorescence interference), % at 10 µM | actives 1% (n = 2,300) | AID 602387;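 active means activation of at least 30% at 10 µM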;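 further: DNMT1 catalytic domain with a HinP1I cleavage step and a FAM/dabcyl DNA beacon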
The depositor's hits bear a star. Compounds with a hit are over-represented: about 2.1% of the library has one in this group of screens.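 How the source made its calls, unless noted: active means inhibition of at least 30% at 20 µM; inactive means the rest.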

Results for Cc1ccc(/C=C/C(=O)NCc2ccccn2)o1 ?
LMPTP inh: 1; DNMT1 inh: 67*; Scp-1 inhibitor: 72*; SUMO1 PPI mod: -2; GRK2 inh: 38; STEP inh: 0; Scp-1 conf: 59*; MG interference: -13; Scp1 DSF: 3; DNMT1 inh conf: 6; DNMT1 interf: 1

What do the screens show for `O=C(O)c1cccc2c1C(=O)c1ccccc1C2=O`?
LMPTP inh: -1; DNMT1 inh: 0; Scp-1 inhibitor: 3; SUMO1 PPI mod: -26; GRK2 inh: 2; STEP inh: -5

Results for O=C(N/N=C/c1ccc([N+](=O)[O-])o1)c1cn2ccc3ccccc3c2n1 ?
LMPTP inh: 7; DNMT1 inh: 55*; Scp-1 inhibitor: 80*; SUMO1 PPI mod: 29; GRK2 inh: 0; STEP inh: -1; Scp-1 conf: -11; MG interference: -16; DNMT1 inh conf: 3; DNMT1 interf: -2

How did O=C(O)/C(=C\c1ccc(Cl)c([N+](=O)[O-])c1)c1ccc(S(=O)(=O)N2CCCCC2)s1 do in these assays?
LMPTP inh: 2; DNMT1 inh: -18; Scp-1 inhibitor: 8; SUMO1 PPI mod: 9; GRK2 inh: 2; STEP inh: -1

Results for COc1cc(C2CC(=O)NC3=C2C(=O)CC(C)(C)C3)ccc1O (stereo not given) ?
LMPTP inh: -3; DNMT1 inh: -1; Scp-1 inhibitor: 8; SUMO1 PPI mod: 1; STEP inh: -3; Scp-1 conf: -22; MG interference: -24

How did CCc1nc2c(OCC(N)=O)cccn2c1N(C)C(=O)c1cccs1 do in these assays?
LMPTP inh: -2; DNMT1 inh: 0; SUMO1 PPI mod: -4; STEP inh: -2

How did CCn1c(C)[n+](Cc2ccccc2)c2ccc(C(=O)OC)cc21 do in these assays?
LMPTP inh: 1; DNMT1 inh: 4; Scp-1 inhibitor: 102*; SUMO1 PPI mod: 0; GRK2 inh: 0; STEP inh: -3; Scp-1 conf: 53*; MG interference: -6; Scp1 DSF: -4

How did Cc1ccc2nc(Cl)c(/C=N/NC(=O)c3ccccc3O)cc2c1 do in these assays?
LMPTP inh: 3; DNMT1 inh: -3; Scp-1 inhibitor: 72*; SUMO1 PPI mod: 6; GRK2 inh: 0; STEP inh: 2; Scp-1 conf: 21; MG interference: -5

How did C[n+]1cccc(C(=O)[O-])c1 do in these assays?
LMPTP inh: -1; DNMT1 inh: 2; Scp-1 inhibitor: 1; SUMO1 PPI mod: 5; GRK2 inh: 0; STEP inh: 3

How did COc1ccc(S(=O)(=O)N(C)C[C@@H]2OCCCC[C@@H](C)Oc3ccc(NS(=O)(=O)c4cccs4)cc3C(=O)N([C@H](C)CO)C[C@@H]2C)cc1 do in these assays?
LMPTP inh: 1; DNMT1 inh: -2; SUMO1 PPI mod: 1; STEP inh: -1

How did CCCNC(=O)C[C@H]1CC[C@@H]2[C@H](COC[C@@H](O)CN2C(=O)c2ccccn2)O1 do in these assays?
LMPTP inh: -2; SUMO1 PPI mod: 1

Results for C[n+]1cccc(C(=O)NNC(=O)C23CC4CC(CC(C4)C2)C3)c1 ?
LMPTP inh: 0; DNMT1 inh: -4; Scp-1 inhibitor: 102*; SUMO1 PPI mod: 1; GRK2 inh: 0; STEP inh: -1; Scp-1 conf: 13; MG interference: -15

What do the screens show for `CC(=O)c1cccc(NC(=O)CSc2nnc(C(C)N(C)C)n2Cc2ccccc2)c1` (stereo not given)?
LMPTP inh: 1; DNMT1 inh: -6; Scp-1 inhibitor: -5; SUMO1 PPI mod: 4; GRK2 inh: 0; STEP inh: 6

What do the screens show for `c1ccc(-c2cn3ccccc3n2)cc1`?
LMPTP inh: 3; DNMT1 inh: 3; Scp-1 inhibitor: -4; SUMO1 PPI mod: 0; STEP inh: -1

Results for C=CCn1c(COc2ccccc2-c2ccccc2)nnc1SCC(=O)NC(=O)NCc1ccco1 ?
LMPTP inh: 2; DNMT1 inh: 2; Scp-1 inhibitor: 1; SUMO1 PPI mod: 0; GRK2 inh: 1; STEP inh: 1

What do the screens show for `O=C(Cc1ccc(S(=O)(=O)N2CCOCC2)s1)Nc1nc2c(s1)CCCC2`?
LMPTP inh: 15; DNMT1 inh: 89*; Scp-1 inhibitor: 64*; SUMO1 PPI mod: 22; GRK2 inh: 0; STEP inh: 21; Scp-1 conf: 74*; MG interference: -4; Scp1 DSF: 11*; DNMT1 inh conf: 10; DNMT1 interf: 2

Results for Cc1cccc(N2NC(=O)/C(=C/c3ccc(-c4ccc(Cl)c(C(=O)O)c4)o3)C2=O)c1 ?
LMPTP inh: 26; DNMT1 inh: 84*; Scp-1 inhibitor: 71*; SUMO1 PPI mod: 30; STEP inh: 21; Scp-1 conf: 56*; MG interference: -23; Scp1 DSF: 12*; DNMT1 inh conf: 12; DNMT1 interf: 0

How did O=C(O)c1cc(-c2ccco2)nc2ccccc12 do in these assays?
LMPTP inh: -1; DNMT1 inh: 61*; Scp-1 inhibitor: 59*; SUMO1 PPI mod: 8; GRK2 inh: 24; STEP inh: -1; Scp-1 conf: 43*; MG interference: -18; Scp1 DSF: -3; DNMT1 inh conf: 1; DNMT1 interf: -2

How did COc1ccccc1NC(=O)NCCN1CCNC1=O do in these assays?
LMPTP inh: 0; DNMT1 inh: -1; Scp-1 inhibitor: -10; SUMO1 PPI mod: 0; GRK2 inh: 0; STEP inh: 1; Scp-1 conf: -10; MG interference: -14
